The values that follow come from ChEMBL document CHEMBL1799996, “Novel C8-linked pyrrolobenzodiazepine (PBD)-heterocycle conjugates that recognize DNA sequences containing an inverted CCAAT box” (2011).

Assay [1] relates to Nucleic Acid. The assay can be described thus: Binding affinity to ICB2 site of human topoisomerase 2alpha promoter after 17 hrs by DNase 1 footprinting assay. Type of assay: nucleic-acid assay. Summed up:
(§1)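 Reported value is the lowest conjugate concentration that gives a measurable footprint at the respective inverted CCAAT site.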

Assay [2] has as its system Nucleic Acid. The assay can be described thus: Binding affinity to ICB1 site of human topoisomerase 2alpha promoter after 17 hrs by DNase 1 footprinting assay. The class given is nucleic-acid assay. Summed up: as §1
Assay [3] is described as follows: Cytotoxicity against human NCI60 cells. The class given is functional. Summed up: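 NCI 60-cell-line panel. GI50, TGI and LC50 (50% growth inhibition, total growth inhibition and 50% lethality) are given as the mean across all 60 lines.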
In assay [4] the test system is Nucleic Acid. The assay can be described thus: Binding affinity to calf thymus DNA assessed as change in melting temperature at 5 uM at pH 7 after 18 hrs by thermal denaturation assay. The class given is nucleic-acid assay. As to conditions: Bos taurus.
Assay [5] has as its system Nucleic Acid. The assay can be described thus: Binding affinity to calf thymus DNA assessed as change in melting temperature at 5 uM at pH 7 after 4 hrs by thermal denaturation assay. The class given is nucleic-acid assay. As to conditions: Bos taurus.

The structures appear in SMILES notation.

A word on the GI50: it is the concentration at which growth is held to half of that of the control. A high value points to lower sensitivity of the cells. By TGI is commonly meant the concentration at which net growth stops. Read a high TGI as less potent growth arrest. As usually defined, the ΔTm is the shift of the melting midpoint relative to a reference.

In assay [1], `COC(=O)c1cc(NC(=O)c2cc(NC(=O)CCCOc3cc4c(cc3OC)C(=O)N3CCC[C@H]3C=N4)cn2C)cn1C` showed an Activity of 1 µM. In addition, in assay [2], the Activity worked out at 1 µM. For the same molecule, in assay [3], it took 11 nM to inhibit growth by half (GI50), the LC50 (50% lethal concentration) was found to be 10 µM and the TGI worked out at 0.12 µM. Moreover, the ΔTm in assay [4] was 15.1 °C. Also, in assay [5], the ΔTm is 14.5 °C.

In assay [3], `COC(=O)CCCOc1cc2c(cc1OC)C(=O)N1CCC[C@H]1C=N2` yielded a GI50 of 1740 nM, an LC50 (50% lethal concentration) of 46.8 µM and a TGI of 11.8 µM. Further, the thermal shift (ΔTm) in assay [4] worked out at 0.4 °C. Moreover, the ΔTm in assay [5] turned out to be 0.3 °C.
